Results reported in ChEMBL document CHEMBL4321820, “Identification and Optimization of Mechanism-Based Fluoroallylamine Inhibitors of Lysyl Oxidase-like 2/3” (J Med Chem, 2019).
Calls of active or inactive are those of the source. The calls are words filed in the database; no cut-off is given here.

How the values were obtained:
[1] = tested on: Mus musculus; assay: Antifibrotic activity in CCl4-induced BALB/c mouse model of liver fibrosis assessed as reduction in liver fibrosis area at 15 mg/kg, po administered once daily for 6 weeks by alpha-SMA staining based microscopy; type: functional, organism-based
Summary of the method: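 Female BALB/c mice given CCl4 i.p. (1 mL/kg of 25% CCl4 in olive oil) twice weekly for 6 weeks; sacrificed 48 h after last dose. Test articles oral, once daily: prophylactic weeks 1-6 or therapeutic weeks 4-6; imatinib control 50 mg/kg daily weeks 1-6. One formalin-fixed liver lobe stained for Picro Sirius Red and α-SMA; fibrotic area as % of total liver area; mean ± SEM, one-way ANOVA with Dunnett's test.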

[2] = tested on: Mus musculus; assay: Effect on plasma ALT level in CCl4-induced BALB/c mouse model of liver fibrosis at 15 mg/kg, po administered once daily for 6 weeks; type: ADME, organism-based; conditions: in vivo, 1008 h
Summary of the method: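 CCl4 liver fibrosis in female BALB/c mice: CCl4 i.p. (1 mL/kg 25% in olive oil) twice weekly for 6 weeks, sacrifice 48 h after final injection. Oral once-daily dosing weeks 1-6 or weeks 4-6; imatinib 50 mg/kg daily weeks 1-6. ALT and AST measured in plasma.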

[3] = tested on: Mus musculus; assay: Antifibrotic activity in ip dosed bleomycin-induced C57BL/6 mouse model of lung fibrosis assessed as reduction in Ashcroft score administered on day 7 to 27 measured on day 28 by H and E staining based microscopy; type: functional, organism-based
Summary of the method: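 Female C57BL/6 mice, 6-8 weeks old, under isoflurane received intranasal bleomycin sulphate 0.05 U/mouse in PBS; controls got PBS. Once-daily i.p. treatment days 7-27, n=12/group; imatinib 50 mg/kg i.p. as comparator. Sacrifice at day 28; lung fibrosis scored by Ashcroft score.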

[4] = target: T1, Lysyl oxidase homolog 2 (Mus musculus, UniProt P58022); assay: Inhibition of recombinant mouse C-terminal His-tagged LOLX2 (26-776 residues) expressed in mouse myeloma cells using putrescine as substrate preincubated with enzyme for 30 mins followed by substrate addition and measured every 2.5 mins for 30 mins by Amplex-Red oxidation assay
T1 sequence (P58022 whole entry): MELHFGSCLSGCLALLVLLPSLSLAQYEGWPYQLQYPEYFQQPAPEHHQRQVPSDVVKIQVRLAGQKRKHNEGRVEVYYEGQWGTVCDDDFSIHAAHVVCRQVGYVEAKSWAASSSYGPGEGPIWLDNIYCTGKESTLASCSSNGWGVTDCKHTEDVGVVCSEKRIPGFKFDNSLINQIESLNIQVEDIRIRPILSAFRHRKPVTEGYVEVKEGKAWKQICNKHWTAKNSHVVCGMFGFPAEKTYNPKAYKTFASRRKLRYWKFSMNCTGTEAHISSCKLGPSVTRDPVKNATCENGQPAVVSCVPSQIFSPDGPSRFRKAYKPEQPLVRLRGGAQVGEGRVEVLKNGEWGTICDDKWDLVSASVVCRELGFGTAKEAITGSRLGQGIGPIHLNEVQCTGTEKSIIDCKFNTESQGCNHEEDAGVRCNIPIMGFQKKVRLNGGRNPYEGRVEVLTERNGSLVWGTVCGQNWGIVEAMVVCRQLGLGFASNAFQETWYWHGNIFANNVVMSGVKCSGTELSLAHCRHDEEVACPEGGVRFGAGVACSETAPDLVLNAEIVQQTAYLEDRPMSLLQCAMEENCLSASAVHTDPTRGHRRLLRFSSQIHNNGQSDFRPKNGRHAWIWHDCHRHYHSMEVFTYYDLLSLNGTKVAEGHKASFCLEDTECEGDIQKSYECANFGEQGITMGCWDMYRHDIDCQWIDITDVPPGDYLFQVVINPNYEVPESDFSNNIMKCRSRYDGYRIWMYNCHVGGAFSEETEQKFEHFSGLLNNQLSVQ
Summary of the method: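 LOXL2 enzyme preincubated with compound for 30 min at 37 °C, then Amplex Red (120 µM) / HRP (1.5 U/mL) mix containing 5 mM putrescine added. Buffer: 1.2 M urea, 50 mM sodium borate, pH 8.2. H2O2 fluorescence (ex 565/em 590) read every 2.5 min for 30 min at 37 °C; BAPN 100 µM as positive control; n≥2.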

[5] = target: T2, Lysyl oxidase homolog 2 (Homo sapiens, UniProt Q9Y4K0); assay: Time-dependent inhibition of recombinant human C-terminal His-tagged […] (1-774 residues) expressed in mouse myeloma cells assessed as apparent inhibition constant using putrescine as substrate by kitz-wilson plot analysis
T2 sequence (Q9Y4K0 whole entry): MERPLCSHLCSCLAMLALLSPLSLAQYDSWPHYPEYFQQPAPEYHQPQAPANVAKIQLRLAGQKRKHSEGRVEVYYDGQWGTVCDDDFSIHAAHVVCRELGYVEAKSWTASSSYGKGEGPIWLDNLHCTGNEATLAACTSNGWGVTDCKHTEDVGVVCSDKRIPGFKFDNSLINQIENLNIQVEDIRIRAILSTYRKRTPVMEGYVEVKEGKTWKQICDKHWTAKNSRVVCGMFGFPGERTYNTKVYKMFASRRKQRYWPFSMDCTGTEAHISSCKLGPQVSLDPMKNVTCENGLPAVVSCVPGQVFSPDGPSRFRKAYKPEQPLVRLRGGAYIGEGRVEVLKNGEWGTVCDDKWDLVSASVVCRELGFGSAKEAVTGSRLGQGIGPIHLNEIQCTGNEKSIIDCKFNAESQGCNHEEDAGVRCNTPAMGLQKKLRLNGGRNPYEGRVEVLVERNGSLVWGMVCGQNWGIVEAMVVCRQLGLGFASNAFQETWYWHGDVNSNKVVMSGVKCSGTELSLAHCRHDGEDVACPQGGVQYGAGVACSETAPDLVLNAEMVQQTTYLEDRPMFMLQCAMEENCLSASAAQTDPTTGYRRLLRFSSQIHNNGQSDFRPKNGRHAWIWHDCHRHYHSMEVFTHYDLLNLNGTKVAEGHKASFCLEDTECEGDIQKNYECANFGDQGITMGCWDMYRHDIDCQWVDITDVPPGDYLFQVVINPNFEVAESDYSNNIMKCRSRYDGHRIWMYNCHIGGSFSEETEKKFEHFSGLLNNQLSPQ
Summary of the method: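 Recombinant human LOXL2 preincubated with inhibitor for varying times at 37 °C, then 5 mM putrescine added with 120 µM Amplex Red and 1.5 U/mL HRP. Buffer was 1.2 M urea, 50 mM sodium borate, pH 8.2. Fluorescence read every 2.5 min for 30 min. Apparent Ki and kinact derived by Kitz–Wilson analysis.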

[6] = Stability in rat microsomes assessed as half life; type: ADME, Microsome
[7] = target: T2, Lysyl oxidase homolog 2; assay: Inhibition of LOXL2 in human IMR90 cells using putrescine as substrate preincubated with enzyme for 30 mins followed by substrate addition and measured every 2.5 mins for 30 mins by Amplex-Red oxidation assay; type: cell-based
Summary of the method: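 IMR90 fibroblasts grown in MEM/10% FBS to 80% confluence, then 48-72 h in phenol-red-free 0.1% FBS medium. Conditioned medium concentrated 40-fold (10 kDa). LOX and LOXL2 separated on a 50 kDa filter in 6 M urea/borate, then diluted back to 1.2 M urea. Preincubated 30 min at 37 °C with compound; Amplex Red/HRP/putrescine readout every 2.5 min over 30 min.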

[8] = Stability in dog microsomes assessed as half life; type: ADME, Canis lupus familiaris, Microsome
[9] = Stability in dog plasma assessed as half life; type: ADME, cell-free, Canis lupus familiaris

SMILES	inhibition [1]	Activity [2]	inhibition [3]	IC50 [4]	Ki [5]	half-life [6]	IC50 [7]	half-life [8]	half-life [9]
CCOC(=O)c1ccc2c(c1)c(-c1cccc(S(=O)(=O)N(C)C)c1)c(C)n2C/C(F)=C/CN.Cl	Active	Non-Toxic	Dose-dependent effect						
Cc1c(-c2cccc(S(=O)(=O)N(C)C)c2)c2cc(C(=O)O)ccc2n1C/C(F)=C/CN.Cl				6 nM	83 nM	> 1.5 h	9 nM	> 1.5 h	> 2 h
